Screening results deposited in PubChem BioAssay by Sanford-Burnham Center for Chemical Genomics.
mIAP inh – blocks mouse intestinal alkaline phosphatase | purified mouse IAP, CDP-Star luminescence, 30 min | inhibition, % at 10 µM | 330,000 tested, 0.2% active;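 active means inhibition of at least 40% at 10 µM in the primary screen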
bIAP act – increases bovine intestinal alkaline phosphatase activity; purified bovine IAP, CDP-star luminescence, 30 min; active compounds read high; fold of DMSO-control signal, blank-subtracted; activation factor at 20 µM; 200,000 tested, 0.17% active;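 active means activation factor of 2 or more at 20 µM, a signal rise over negative controls twice the positive control's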
mIAP act – mouse IAP activation; muIAP, CDP-Star luminescence, 30 min; active compounds read high; 1 = vehicle-only enzyme signal, 0 = enzyme-free wells; activation factor at 10 µM; 330,000 tested, 0.24% active;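 active means activation factor of at least 2 at 20 µM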
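Assay system: mouse IAP enzyme; reagent: chemiluminescent substrate CDP-Star; dosing: test compounds delivered from DMSO solution; schedule: 30 min at room temperature; measured by: luminescence from enzymatic CDP-Star hydrolysis; controls: DMSO-only wells and no-enzyme negative control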
bIAP inhibitor – blocks bovine intestinal alkaline phosphatase activity | purified bovine IAP, CDP-star luminescence, 30 min | inhibition, % at 20 µM | 190,000 tested, under 10 active;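 active means over 50% inhibition of intestinal alkaline phosphatase at 20 µM in the single-dose screen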
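System: Purified bovine intestinal alkaline phosphatase (IAP) enzyme | Input: IAP diluted 1/65,000,000 in the well | Also added: CDP-star chemiluminescent phosphatase substrate, 30 µM final | Dosing: 20 µM single dose | Times: Enzyme reaction for 30 min at room temperature | Detection: Luminescence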
hIAP inh – blocks human intestinal alkaline phosphatase; 330,000 tested, 0.12% active; inhibition, % at 10 µM; purified IAP, CDP-Star luminescence, 30 min; P09923;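 active means inhibition reaching a set limit with compound at 10 µM in the primary screen, cut at about 35% in these data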
Target sequence (P09923 whole entry, looked up): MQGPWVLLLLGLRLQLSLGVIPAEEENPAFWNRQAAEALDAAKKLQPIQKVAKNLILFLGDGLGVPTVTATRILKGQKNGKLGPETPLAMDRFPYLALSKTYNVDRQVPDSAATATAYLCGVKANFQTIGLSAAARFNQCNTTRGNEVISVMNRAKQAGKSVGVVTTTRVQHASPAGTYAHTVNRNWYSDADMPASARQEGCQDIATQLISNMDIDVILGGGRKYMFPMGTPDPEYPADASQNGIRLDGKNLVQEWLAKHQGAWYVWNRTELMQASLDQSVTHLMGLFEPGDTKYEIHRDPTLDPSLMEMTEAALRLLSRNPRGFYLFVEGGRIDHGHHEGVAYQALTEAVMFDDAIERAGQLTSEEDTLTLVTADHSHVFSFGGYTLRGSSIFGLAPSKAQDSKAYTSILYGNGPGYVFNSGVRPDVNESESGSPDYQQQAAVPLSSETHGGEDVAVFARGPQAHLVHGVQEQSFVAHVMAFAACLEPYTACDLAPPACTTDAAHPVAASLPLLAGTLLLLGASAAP
hIAP act – increases human intestinal alkaline phosphatase activity | AID 2524 | purified human IAP, CDP-Star luminescence, 30 min; active compounds read high; 1 = vehicle-only enzyme, 0 = enzyme-free background | activation factor at 10 µM | P09923 | 330,000 tested, 0.16% active;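 active means activation factor of the enzyme at least 2-fold when tested at 20 µM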
hIAP act confirm – human IAP activation confirmation; 880 tested, 10% active; activation (%Activity, negative = activation), % at 8.3 µM; AID 434926; shares compounds with hIAP act; purified IAP, CDP-Star luminescence, 30 min; active compounds read low;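 active means at least twofold enzyme activation in any of six single-dose repeats, which the averaged readout prints as negative percent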
Hits are given with their value; . = inactive; / = no result given. An excerpt weighted towards active compounds, which were near 0.72% of everything screened.

SMILES | mIAP inh | bIAP act | mIAP act | bIAP inhibitor | hIAP inh | hIAP act | hIAP act confirm
C=CCOc1ccc(/C=C/C(=O)OCC(=O)N(C)C2CCS(=O)(=O)C2)cc1 (configuration not stated) | . | / | . | / | . | . | /
Cc1ccc(CC(=O)Nc2ncc([N+](=O)[O-])s2)cc1 | . | . | . | . | . | . | /
Cc1ccc(N(CC(N)=O)C2SC(=O)N(C)C2=O)cc1 (configuration not stated) | . | . | . | . | 64.6 | . | .
Cc1ccccc1CN(C)C(=O)CNC(=O)c1ccc2ccccc2c1 | . | / | . | / | . | . | /
O=C(CSc1ncn[nH]1)NCCc1ccccc1 | . | . | . | . | . | 2.65 | -112.9
CCCCCCN1C=CC(=C/C=C(\C#N)C(=O)OCC)C=C1 | . | . | . | . | 44.5 | . | .
CCOc1cccc(/C=N/NC(=S)Nc2cc(S(=O)(=O)N3CCOCC3)ccc2N2CCOCC2)c1O | . | . | . | . | . | 2.13 | .
Cc1cc(OCC(=O)NNC(=O)c2cnccn2)cc(C)c1Cl | . | / | . | / | . | 2.06 | .
CC[n+]1c(/C=C/N(C)c2ccccc2)oc2ccc(Cl)cc21 | . | . | . | . | . | . | /
O=C(/C=C/c1ccccc1O)c1ccco1 | . | / | . | / | 42.2 | . | -104.2
O=C(CCCN1C(=O)/C(=C\c2ccccc2)SC1=S)Nc1ccc(O)cc1C(=O)O | . | / | . | / | . | . | /
COn1c(-c2ccc(Cl)cc2)nc2ccc(Cl)cc21 | . | . | . | . | . | . | /
O=C(Cc1ccccc1)NNC(=S)Nc1ccccc1 | . | . | . | . | . | 2.18 | .
O=c1cc(CSc2ccccc2)nc(-c2ccncc2)[nH]1 | . | . | . | . | . | . | /
Cc1nnc(NC(=O)CSc2n[nH]c(-c3ccccc3C)n2)s1 | . | / | . | / | 41.3 | . | .
COc1ccc(O)c(/C=N/NC(=S)NCCc2ccccc2)c1 | . | / | . | / | . | 2.07 | -91.2
O=S(=O)(c1ccc2ccccc2c1)n1cccn1 | . | / | . | / | 41.4 | . | .
CCCn1nc(C(=O)N(C)CC(=O)Nc2ccc(OCC)c(OCC)c2)c2ccccc2c1=O | . | / | . | / | . | . | /
Cc1ccc(C)c(NC(=O)CCC(=O)NNC(=S)Nc2ccccc2)c1 | . | . | . | . | . | . | /
CCOc1ccc(CN(C)C(=O)c2cc(S(=O)(=O)N3CCCC3)ccc2C)cc1 | . | / | . | / | . | . | /
O=C(CN1C(=O)c2ccccc2S1(=O)=O)NCc1cccs1 | . | / | . | / | 45.1 | . | .
O=C1CC(c2ccccc2F)c2cc3c(cc2N1)CCC3 (configuration not stated) | . | . | . | . | . | 3.2 | .
CCOc1ccc2nc(SCC(=O)Nc3ccc4[nH]c(=O)[nH]c4c3)[nH]c2c1 | . | / | . | / | . | . | /
CCN1/C(=C\c2ccc3cc(C)ccc3[n+]2CC)Sc2cc(C)c(C)cc21 | / | . | / | . | / | / | /
Cc1cc(=O)[nH]c(SCC(=O)c2ccc(O)c(O)c2)n1 | . | / | . | / | 43.3 | . | .
SMILES | mIAP inh | bIAP act | mIAP act | bIAP inhibitor | hIAP inh | hIAP act | hIAP act confirm
COc1cccc(C2c3c(-c4cc(Cl)c(C)cc4O)n[nH]c3C(=O)N2Cc2cccnc2)c1 (configuration not stated) | . | . | . | . | . | 2.37 | .
N#Cc1cccc(NC(=O)CSc2sc3c(O)cc(=O)[nH]c3c2C#N)c1 | . | / | . | / | . | . | /
C[C@@H]1O[C@@H](O[C@H]2[C@H](O)[C@@H](O)[C@H](Oc3c(-c4ccc(O)cc4)oc4cc(O)cc(O)c4c3=O)O[C@@H]2CO)[C@H](O)[C@H](O)[C@H]1O | . | / | . | / | . | . | /
O=C(CCNC(=O)c1ccccc1)NCCCc1ccccc1 | . | / | . | / | . | . | /
Cc1oc2ccc(O)cc2c1C(=O)c1ccc([N+](=O)[O-])cc1 | . | . | . | . | . | . | /
O=C(Nc1ncn[nH]1)c1ccc(Cl)c(S(=O)(=O)N2CCCCCC2)c1 | . | . | . | . | . | 2.37 | .
Cc1nc(S/C(=C\c2ccc(OCc3ccccc3Cl)cc2)C(=O)O)n[nH]1 | . | . | . | . | . | 2.13 | .
CCCCNC(=O)N(O)C1N(/N=C/c2cccs2)C(=S)SC1(C)C (configuration not stated) | . | / | . | / | 36.1 | . | .
CCc1nn(CC(=O)NC(C)CCc2ccccc2)c(=O)c2cc3cc(F)ccc3n12 (configuration not stated) | . | / | . | / | . | 2.2 | .
CN(/N=C\c1ccc(O)c(O)c1)c1nc(-c2ccccc2)cc(-c2ccccc2)n1 | . | . | . | . | . | . | /
O=C(O)c1ccc(Cl)c(NCc2cccs2)c1 | . | / | . | / | . | . | /
O=C(Cn1nnc2ccccc2c1=O)NCCc1ccc(Cl)cc1Cl | . | . | . | . | 36.7 | . | .
Nc1c(N2CCCC2)cc(Cl)c2nonc12 | . | . | . | . | 35.1 | . | .
Oc1c(N=Nc2ccccc2)sc2ccccc12 | . | / | . | / | 38.3 | . | .
COc1cccc(CN2CC(C(=O)NCC3CCOCC3)CCC2=O)c1 (configuration not stated) | . | / | . | / | . | . | /
Cn1cc(C(=O)N2CCc3ccccc32)cn1 | . | . | . | . | . | 2.11 | .
NS(=O)(=O)c1ccc2nc(NC(=O)c3ccc4ncsc4c3)sc2c1 | . | / | . | / | 35.6 | . | .
COc1ccccc1CNC(=O)c1cc(-c2ccccc2)nn1Cc1cc(C)no1 | . | / | . | / | . | . | /
O=C(CN1CCN(C(=O)N2CCCCC2)CC1)Nc1ccc(F)cc1 | . | . | . | . | . | 2.27 | -97.3
COC(=O)c1ccccc1NC(=O)NCCc1ccccc1OC | . | . | . | . | . | . | /
COC(=O)c1cc(NC(=O)Cn2nc(C)n3cccc3c2=O)cc(C(=O)OC)c1 | . | / | . | / | 38.6 | . | .
COC(=O)c1nnn(-c2nonc2N)c1CSc1nc2ccccc2s1 | . | . | . | . | . | . | /
CCOc1cccc(-c2nc(C(N)=O)c3[nH]c(=O)n(-c4cccc(Cl)c4)c3n2)c1O | . | . | . | . | . | 3.96 | -74.5
COc1ccc(C)cc1NC(=O)NC(C)c1ccc2c(c1)OCO2 (configuration not stated) | . | / | . | / | . | . | /
CC(=O)c1ccc(N=Nc2ccc(N(C)C)cc2)cc1 | . | . | . | . | . | . | /
Nc1c(N2CCOCC2)cc(Cl)c2nonc12 | . | . | . | . | . | . | /
O=C(/C=C/c1ccc(Br)o1)NCCCN1CCOCC1 | . | . | . | . | . | . | /
CCOc1cccc(/C=N/NC(=O)c2cc(C3CC3)[nH]n2)c1O | . | / | . | / | . | 2.47 | .
